OX1R antag-1: antagonists of human orexin 1 receptor (OX1R); Orexin/Hypocretin receptor type 1 (Homo sapiens), O43613; OX1R-expressing cells, FRET antagonist read-out; inhibition, % at 6.6 µM; hit rate 1.8% among 330,000; AID 485270, 2010; in the data active means inhibition mostly above about 38%, no sharp cut-off; inactive means mostly below about 40%;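 further: 0% = agonist challenge alone and 100% = reference antagonist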
OX1R antag-2: OX1R (HCRTR1) antagonists, primary screen, fluorescence, CHO/OX1R cells, Fluo-8 calcium, orexin A. Orexin/Hypocretin receptor type 1 (Homo sapiens), O43613. Fluo-8 calcium fluorescence. inhibition, % at 5 µM. hit rate 0.43% among 330,000. AID 434989, 2010;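 active means inhibition above its plate's threshold, mean inhibition of all tested compounds on the plate plus 3 SD, cut at about 37% in these data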;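 further: 0% = orexin A challenge wells and 100% = SB-334867-A antagonist wells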
TAAR1 antagonist: human TAAR1 antagonists, primary screen, Fluo-8 calcium fluorescence, CHO RD-HGA16 cells | antagonist | Trace amine-associated receptor 1 (Homo sapiens), Q96RJ0 | inhibition, % at 3 µM | hit rate 1.5% among 360,000;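 active means inhibition above a per-plate cutoff, the mean inhibition of test compounds on that plate plus 3 SD, cut at about 49% in these data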;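 further: 0% = DMSO plus EC80 beta-PEA response and 100% = DMSO alone without agonist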
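Assay system: RD-HGA16 CHO cells with stable hTAAR1 and Gα16 / Reagent: EC80 β-phenethylamine stimulus / Doses: 3 µM, single point / Timing: dye loading 75 min at 37 °C, then 30 min room temperature / Measured by: Fluo-8 intracellular calcium dye fluorescence, real-time kinetic reads / Controls: vehicle wells and EC80 agonist wells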
GalR3 antag: GalR3 antagonists in HEK293 cells, primary screen, cell-based, fluorescence readout | Galanin receptor type 3 (Homo sapiens), O60755 | HEK293 GalR3-CNG cAMP membrane potential fluorescence; galR3 body fused to GalR1 C-terminus | hit rate 0.44% among 360,000 | inhibition, % at 3 µM;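 active means inhibition above the screen-wide average plus 3 SD, cut at about 13% in these data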;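 further: forskolin and galanin both at EC90 stimulate the cells; cAMP rise reported by CNG channel membrane potential dye signal; 0% = forskolin plus galanin with DMSO and 100% = forskolin alone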
Target sequence (O60755 1-299 limits assumed): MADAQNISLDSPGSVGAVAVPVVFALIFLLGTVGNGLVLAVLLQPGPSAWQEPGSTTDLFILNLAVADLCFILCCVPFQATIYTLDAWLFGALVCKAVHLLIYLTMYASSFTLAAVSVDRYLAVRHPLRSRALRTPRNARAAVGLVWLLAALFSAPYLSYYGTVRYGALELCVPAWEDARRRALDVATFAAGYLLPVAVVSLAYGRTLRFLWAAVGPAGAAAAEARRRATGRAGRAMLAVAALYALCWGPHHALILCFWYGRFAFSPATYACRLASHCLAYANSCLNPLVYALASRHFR
TAAR1 ag: human TAAR1 agonists, primary screen, Fluo-8 calcium fluorescence, CHO RD-HGA16 cells; Trace amine-associated receptor 1 (Homo sapiens), Q96RJ0; vehicle wells 0%, saturating PEA agonist 100%; activation, % at 3 µM; hit rate 0.99% among 360,000;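 active means activation above the mean activation of all test compounds in the run plus 3 SD, cut at about 38% in these data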
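Test system: RD-HGA16 (CHO) cells co-expressing Gα16 and hTAAR1; dosing: one-point dosing at 3 µM (nominal); timing: 17-24 h seeding, 75 min 37 °C dye, 30 min RT; signal: kinetic Fluo-8 calcium fluorescence; read-out basis: % activation relative to PEA EC100 response; controls: DMSO and PEA EC100; replicates: n 1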
CHO parental Ca: ATP-evoked calcium signal inhibitors, parental CHO, primary screen, counter-screen for OX1R antagonist project, cell-based, fluorescence, Fluo-8 calcium dye; hit rate 0.63% among 330,000; parental CHO-K1, ATP-induced calcium, Fluo-8 fluorescence; inhibition, % at 5.6 µM;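 active means inhibition above that plate's mean sample inhibition plus 3 SD, cut at about 26% in these data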;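 further: 0% = ATP-challenged DMSO wells and 100% = DMSO wells without ATP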
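Assay system: untransfected parental CHO cell line. Also added: ATP agonist challenge. Dosing: one dose, 5.6 µM nominal. Measured by: Fluo-8 fluorescence. Read-out: % inhibition. Benchmarks: ATP wells versus no-ATP DMSO wells. Repeats: no replicates.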
TAAR1 nonsel count: nonselective antagonists in TAAR1 counter-screen cells, counter-screen for hTAAR1 antagonist project, cell-based, fluorescence, calcium. shares compounds with TAAR1 antagonist. counterscreen cell line, antagonist mode. inhibition, % at 3 µM. hit rate 77% among 2,400; in the data active means inhibition above about 22%;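 further: CHO-Ga16 host cells stimulated with ATP at an EC80 level; 0% = agonist EC80 plus vehicle and 100% = vehicle without agonist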
TAAR1 antag conf: human TAAR1 antagonists, retest of hits, confirmation, cell-based, fluorescence; shares compounds with TAAR1 antagonist; TAAR1-expressing cells, fluorescence antagonist read-out; inhibition, % at 3 µM; hit rate 40% among 2,400; in the data active means inhibition above about 49%;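 further: CHO-Ga16 host cells challenged with agonist PEA near its EC80; 0% = agonist at EC80 plus vehicle and 100% = vehicle with no agonist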
Ga16 ag counter: calcium activation in Ga16-expressing cells, counter-screen for TAAR1 antagonist project, cell-based, fluorescence. shares compounds with TAAR1 antagonist. agonist counterscreen. activation, % at 3 µM. hit rate 18% among 2,400. AID 651953, 2012; in the data active means activation above about 12%;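 further: 0% = vehicle wells and 100% = saturating stimulus response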
TAAR1 ag counter: TAAR1 activation by candidate antagonists – cell-based, fluorescence, counter-screen for TAAR1 antagonist project. hTAAR1 cell line, agonist mode. shares compounds with TAAR1 antagonist. hit rate 2% among 2,400. activation, % at 3 µM; in the data active means activation above about 37%;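 further: CHO cells stably expressing TAAR1 with calcium dye readout; 0% = DMSO vehicle and 100% = full agonist response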
* hit, by the source's call; . = no result shown. Only some compounds are listed: those with a hit (about 4.2% of all), similar ones and a draw of the others.

SMILES | OX1R antag-1 | OX1R antag-2 | TAAR1 antagonist | GalR3 antag | TAAR1 ag | CHO parental Ca | TAAR1 nonsel count | TAAR1 antag conf | Ga16 ag counter | TAAR1 ag counter
COc1cc(C(=O)NCc2ccccc2)cc(Br)c1OC | 23 | -34 | -1 | -4 | 2 | -20 | . | . | . | .
Cc1c(C)n2c(SCC(=O)N3CC(C)OC(C)C3)nnc2[nH]c1=O (stereo not drawn) | 2 | -11 | -4 | 2 | 5 | -3 | . | . | . | .
Cc1cc(C)c2c(c1)/C(=N/NC(=O)c1ccc(O)cc1)CCC2 | 6 | -14 | 9 | -3 | 11 | -8 | . | . | . | .
COc1ccc(CNC(=O)COc2cc3c(c4oc(=O)cc(C)c24)CCC(C)(C)O3)cc1 | 26 | -27 | 62* | -4 | -1 | 21 | 29* | 45 | 6 | 6
CCN(CC(=O)Nc1ccccc1OC)CC(=O)Nc1c(Cl)ccc(C)c1Cl | 12 | -16 | 58* | 1 | 12 | -13 | 22* | 40 | 8 | 8
CC(C)(C)NC(=O)CCN(/N=C/c1ccccc1O)C1=NS(=O)(=O)c2ccccc21 | 2 | -19 | 59* | -11 | 19 | -20 | 25* | 44 | 12* | 11
COc1cc(/C=C2/SC(=S)N(CCC(=O)Nc3cccnc3)C2=O)cc(OC)c1OC | . | . | 60* | -6 | 11 | . | 30* | 51* | 10 | 16
C[C@H]1CNC(=O)c2c(C(=O)Nc3ccc(CNC(=O)OC(C)(C)C)cc3)ncn21 | . | . | 55* | -4 | 14 | . | 34* | 46 | 9 | 5
CCOC(=O)c1nn(-c2ccc(F)cc2)c(=O)c2c(N)scc12 | 93 | -4 | 5 | -5 | 2 | -17 | . | . | . | .
Cc1cccc(-c2cc(C(=O)Nc3c(C)n(C)n(-c4ccccc4)c3=O)c3ccccc3n2)c1 | 34 | -32 | 70* | -1 | 9 | -10 | 31* | 47 | 7 | 6
COC(=O)c1cc(S(=O)(=O)N2CCN(c3cccc(C)c3)C(C)C2)c[nH]1 (stereo not drawn) | 11 | 9 | 17 | -6 | -2 | -8 | . | . | . | .
O=C(CCSc1nnc(-c2ccncc2)o1)Nc1cccc(Cl)c1 | 12 | -1 | -7 | 0 | 14 | -4 | . | . | . | .
COc1nc(N/N=C/c2ccc(-c3ccccc3[N+](=O)[O-])o2)nc(N2CCOCC2)n1 | 30 | -14 | 64* | 2 | 16 | -7 | 21 | 39 | 12* | 11
CCCCNc1c(-c2ccc(OC)c(SC(C)CC)c2)nc2ccc(C)cn12 (stereo not drawn) | 60* | 87* | 91* | -4 | 19 | 94* | 46* | 58* | 8 | 9
COc1ccc(-c2ccc(C(=O)Nc3cccc(F)c3)c3occc23)c(C)c1 | . | . | 6 | -1 | 3 | . | . | . | . | .
O=C(Nc1ncc([N+](=O)[O-])s1)C1CC(=O)N(c2ccc(F)cc2)C1 (stereo not drawn) | 26 | -17 | 14 | -9 | 15 | 16 | . | . | . | .

From PubChem
